Arbovirus inh – antivirals against arbovirus infection; arbovirus infection cell-based antiviral screen; inhibition, % at 10 µM; 200,000 compounds, 0.37% hits; in the data active = inhibition above about 30%
RAM network inh – yeast RAM network inhibition | S. cerevisiae dse1pr::URA3 reporter, 5-FOA growth OD615, 2 d; analog-sensitive cbk1-as2 kinase mutant strain | inhibition, % at 50 µM | 190,000 compounds, 1.8% hits;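 active = inhibition above a set limit, 3 SD over mean compound inhibition, cut at about 8.4% in these data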;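 note: 0% = DMSO-only wells with no growth and 100% = 10 µM 1-NA-PP1 full growth; inhibition rescues growth on 5-FOA so higher OD means more RAM inhibition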
Biofilm kill mix – mixtures killing C. albicans biofilm; C. albicans biofilm persisters + clotrimazole, fluorescence viability; primary screen in compound mixtures of four per well; inhibition, % at 7.6 µM; 120,000 compounds, 0.02% hits;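 active = inhibition above 30.3% in the primary screen of four-compound pools, then above 30% when the compound was retested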;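 note: compounds exposed to preformed 24 h biofilms for 48 h; 0% = untreated biofilm control and 100% = clotrimazole plus chlorhexidine kill blank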
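Test system: C. albicans CAF4-2 wild-type biofilms; buffer or medium: RPMI/MOPS medium, pH 7.0; schedule: 24 h biofilm formation, then 48 h compound exposure, 37 °C; detection: Alamar Blue fluorescence; measure: percent inhibition of biofilm viability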
Hck Nef HTS – blocks Nef-activated human Hck kinase; inhibition, % at 20 µM; Recombinant Hck-YEEI plus Nef, Z-Lyte FRET kinase assay; 220,000 compounds, 0.68% hits; AID 463187;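 active = Hck-Nef kinase inhibition above about 50%, limit read from the data; inactive = inhibition below that limit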;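 note: 0% = DMSO with Hck plus Nef and 100% = Hck alone without Nef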
WT yeast gro inh – growth inhibition of WT yeast, mitochondrial fusion screen; mitochondrial fusion phenotypic screen, WT strain; inhibition, % at 10 µM; 190,000 compounds, 2.1% hits; in the data active = inhibition above about 58%; tested in S. cerevisiae
p47phox inh – inhibitors of human p47phox binding; p47phox/p22phox peptide binding, fluorescence polarization, 2 h; 220,000 compounds, 0.53% hits; inhibition, % at 24.7 µM; P14598;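 active = inhibition above about 30%, limit read from the data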;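 note: 0% = p47phox with labelled peptide and 100% = labelled peptide alone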
Target sequence (P14598 whole entry, looked up): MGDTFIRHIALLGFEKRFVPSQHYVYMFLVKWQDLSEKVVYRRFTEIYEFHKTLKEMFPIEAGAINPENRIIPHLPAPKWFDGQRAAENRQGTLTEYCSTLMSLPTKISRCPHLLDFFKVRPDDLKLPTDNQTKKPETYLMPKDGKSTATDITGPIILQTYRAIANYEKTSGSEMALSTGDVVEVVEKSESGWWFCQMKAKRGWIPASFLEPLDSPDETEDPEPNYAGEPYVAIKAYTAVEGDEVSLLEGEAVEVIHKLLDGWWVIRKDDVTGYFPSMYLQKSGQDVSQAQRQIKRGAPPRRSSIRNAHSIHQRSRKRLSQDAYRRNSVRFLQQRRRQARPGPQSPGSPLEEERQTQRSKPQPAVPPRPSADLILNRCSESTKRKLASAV
* = called active by the depositor; · = no result given. This is a sample that favours compounds with a hit; in the whole collection about 4.6% have one here.

SMILES	Arbovirus inh	RAM network inh	Biofilm kill mix	Hck Nef HTS	WT yeast gro inh	p47phox inh
COc1ccc(OC)c(NC(=O)C(=O)NCc2ccncc2)c1	-5	0	22	1	-13	-15
CCCCNC(=S)Nc1ccccc1Cc1ccccc1	1	1	7	13	73*	1
CCOc1cccc(OCCCNCCCOC)c1	-2	1	·	3	60*	-13
CC(C(=O)Nc1ccccc1-c1ccccc1)N1CCN(S(=O)(=O)c2ccccc2)CC1 (centres undefined)	61*	-1	30	2	21	-26
O=C(c1ccco1)N1CCN(C(=O)N2CCCC2)CC1	8	1	7	21	-6	3
Fc1ccc(Br)cc1C1C=C(c2ccc(Br)s2)Nc2ncnn21 (centres undefined)	37*	4	·	0	-10	-21
COc1cc(NC(=O)c2ccc([N+](=O)[O-])o2)ccc1NC(=O)c1cccs1	0	6	10	35	95*	-6
CCOC(=O)c1c(C)[nH]c(C)c1C(=O)COC(=O)c1cccc(S(=O)(=O)N(CC)CC)c1	7	4	·	0	-15	-10
CCOc1ccc(-c2nc(-c3ccc(OC)cc3)no2)cc1OCC	0	9.1*	·	-1	10	-8
CC(=O)N1CCC(=O)N(C(C)C)c2ccccc21	8	2	·	-3	-2	-18
CCc1ccc(NC(=S)N2CCCC(C(F)(F)F)C2)cc1 (centres undefined)	-5	2	11	-3	39	-12
CC(=O)Oc1ccc2nc(CN3C(=O)c4ccc([N+](=O)[O-])cc4C3=O)oc(=O)c2c1	-1	1	-1	24	-15	17
Cc1cc(N2CCN(c3nc(-c4ccccc4)cs3)CC2)c2ccccc2n1	-26	0	19	18	70*	-3
COc1cccc(NC(=S)N/N=C2\CC3CCC2(C)C3(C)C)c1 (centres undefined)	18	1	0	2	71*	-5
c1ccc(COc2cccc(CNCc3ccccn3)c2)cc1	5	2	12	-7	4	5
Cc1ccc(CCSc2ccc(C(C)C)cc2)cn1	17	1	12	1	74*	-10
CCNc1nn2ccccc2c1/C=C(\C#N)C(=O)OCC	·	·	9	17	·	-9
c1ccc2c3c([nH]c2c1)-c1[nH]ncc1CC3	3	-2	·	42	12	4
COc1ccc(C2=CC(c3ccc(OC)c(OC)c3)NC(=S)N2)cc1 (centres undefined)	-9	1	·	1	-2	-17
O=C(Nc1cc(C(F)(F)F)ccc1N1CCCCC1)c1ccco1	-4	3	·	-7	2	-5
O=C(COC(=O)C1(c2ccc(Cl)cc2)CCCC1)Nc1ncc(C(F)(F)F)cc1Cl	10	8.9*	21	4	68*	-14
CCN(CC)CCNC(=O)c1ccc(NC(=O)c2ccc(F)cc2F)cc1	-4	1	0	5	1	·
O=C(Nc1ccccc1)n1ccc(-c2ccc(-n3ccnc3)cc2)n1	1	1	5	30	-17	1
Cc1cc(C)n2nc(SCC(=O)Nc3c(C)n(C)n(-c4ccccc4)c3=O)nc2n1	-1	4	·	1	10	-19
Nc1ccc(N2CCCCC2)cc1N1CCCCC1	-15	0	·	-1	72*	16
SMILES	Arbovirus inh	RAM network inh	Biofilm kill mix	Hck Nef HTS	WT yeast gro inh	p47phox inh
Cc1c(C(=O)N(C)C)c2ccc(Cl)cc2n1O	9	2	14	2	1	-3
Cc1c(Cc2ccccc2)c(=O)oc2cc(O)ccc12	·	·	12	139*	·	-13
CCOCCCn1c(=NC(C)=O)c(C#N)cc2c(=O)n3cccc(C)c3nc21	·	·	-2	36	·	-15
Cc1nn2c(=O)cc(CSc3nc4ccccc4[nH]3)nc2s1	12	2	·	1	8	2
O=S(=O)(c1ccccc1)N1N=C(c2ccccc2)CC1c1ccccc1 (centres undefined)	-5	4	15	2	80*	-8
COc1ccccc1-c1c(C)nn2c(N3CCN(Cc4ccccc4)CC3)cc(C)nc12	-23	1	·	4	85*	-10
COc1cc(C2CC(=O)c3cnc(N4CCN(Cc5ccccc5)CC4)nc3C2)cc(OC)c1OC (centres undefined)	-15	4	·	1	2	-8

From PubChem BioAssay
